Bioassay records as filed in PubChem BioAssay.
Rad51 HR inh = blocks human Rad51 in homologous recombination. Q06609. hRad51 DNA strand exchange, fluorescence dequenching. inhibition, % at 10 µM. 0.085% of 200,000 active. AID 1385;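 active = inhibition above 40% at the single screening dose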;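 also: 0% = DMSO control wells and 100% = blanks with heterologous ssDNA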
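System: human Rad51 nucleoprotein filaments preassembled on unlabelled ssDNA. Reagent: labelled 47-mer dsDNA for strand exchange. Schedule: 30-min compound preincubation and 15-min exchange, both room temperature. Measured by: FRET fluorescence dequenching, excitation 485 nm, emission 520 nm. Read-out: Fluorescence-based percent inhibition, control- and blank-normalised. Benchmarks: plate controls and plate blanks.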
KCC2 mod = modulators of human KCC2 chloride dependent transport. Q9H2X9. KCC2 cells, thallium flux FluoZin-2 fluorescence. B-score of Tl+ flux slope (higher = more flux/activation; lower = inhibition) at 10 µM. 2.2% of 190,000 active. AID 1456;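 active = thallium flux slope and its plate-corrected score both differing from the plate sample mean at a set confidence after two filtering rounds, in either direction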;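 also: slope of fluorescence scaled to starting intensity during 10 to 20 s after thallium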
Target sequence (Q9H2X9 whole entry, looked up): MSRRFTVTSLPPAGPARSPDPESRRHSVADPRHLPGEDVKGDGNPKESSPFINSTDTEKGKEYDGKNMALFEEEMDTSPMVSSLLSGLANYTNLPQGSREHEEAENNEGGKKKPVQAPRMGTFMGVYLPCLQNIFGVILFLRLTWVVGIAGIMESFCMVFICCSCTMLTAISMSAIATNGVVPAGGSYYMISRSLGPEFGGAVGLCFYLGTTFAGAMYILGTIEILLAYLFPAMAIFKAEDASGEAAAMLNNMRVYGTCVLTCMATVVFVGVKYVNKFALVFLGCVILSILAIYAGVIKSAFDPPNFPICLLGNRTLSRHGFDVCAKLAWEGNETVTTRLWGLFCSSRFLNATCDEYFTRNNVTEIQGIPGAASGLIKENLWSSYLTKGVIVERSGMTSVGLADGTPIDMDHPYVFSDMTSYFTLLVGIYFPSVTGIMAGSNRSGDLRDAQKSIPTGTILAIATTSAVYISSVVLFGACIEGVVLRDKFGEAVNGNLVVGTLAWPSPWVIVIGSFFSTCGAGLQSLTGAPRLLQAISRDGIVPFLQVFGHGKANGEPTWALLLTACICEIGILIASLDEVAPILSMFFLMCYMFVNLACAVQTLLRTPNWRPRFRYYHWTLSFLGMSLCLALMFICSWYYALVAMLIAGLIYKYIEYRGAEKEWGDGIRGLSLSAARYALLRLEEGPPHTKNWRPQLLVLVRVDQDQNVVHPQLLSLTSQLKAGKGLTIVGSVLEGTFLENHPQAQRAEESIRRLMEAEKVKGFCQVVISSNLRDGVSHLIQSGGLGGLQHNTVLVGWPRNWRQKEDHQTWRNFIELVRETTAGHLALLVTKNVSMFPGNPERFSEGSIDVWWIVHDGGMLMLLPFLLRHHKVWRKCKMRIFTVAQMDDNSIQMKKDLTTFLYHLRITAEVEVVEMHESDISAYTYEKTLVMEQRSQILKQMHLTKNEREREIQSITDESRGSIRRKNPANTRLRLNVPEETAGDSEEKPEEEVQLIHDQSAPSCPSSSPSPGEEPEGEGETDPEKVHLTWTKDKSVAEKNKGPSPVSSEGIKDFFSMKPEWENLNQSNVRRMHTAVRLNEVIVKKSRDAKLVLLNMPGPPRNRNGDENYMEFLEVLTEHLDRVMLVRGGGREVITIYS
SKKanGAS inh = inhibitors of SKKanGAS S. pyogenes growth in kanamycin (SK-promoter or general growth effect); BacTiter-Glo, 6 h; inhibition, % at 7.5 µM; 1.3% of 300,000 active; AID 1662;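 active = mean replicate score, as percent of positive control median, at least 50; inconclusive = mean below 50 but one replicate at or above 50; inactive = mean and every replicate below 50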;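 also: strain carries kanamycin resistance gene driven by streptokinase promoter and grows in 40 µg/ml kanamycin; loss of luminescence reflects streptokinase promoter inhibition or plain growth inhibition; 0% = median of DMSO wells and 100% = positive control at its reference dose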
WT yeast gro inh = growth inhibition of WT yeast, mitochondrial fusion screen; 2.1% of 190,000 active; inhibition, % at 10 µM; mitochondrial fusion phenotypic screen, WT strain; AID 1362; in the data active = inhibition above about 58%; tested in S. cerevisiae
Autophagy mod = autophagy modulation, high-content screen. MEF GFP-LC3 puncta imaging; test concentration mostly 10 µM. calls only at 10 µM (by protocol). 0.98% of 190,000 active. AID 463193;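 active = percentage of spot-positive cells more than 3 SD above its plate mean, without a fluorescence outlier flag or 80% toxicity; inconclusive = no clear call, values can overlap the other calls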;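 also: spot-positive cell cutoff set from DMSO-treated cells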
Insulin prom up = MIN6 insulin promoter up-regulation | MIN6 insulin promoter-GFP reporter, high-content imaging; hits give high values | z-score at 5 µM | 0.3% of 190,000 active | AID 1625;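 active = z-score above 3 at 5 µM with at least 500 cells counted in the well; inconclusive = wells under 500 cells, flagged as cytotoxic or low count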
KCC2 secondary = KCC2 (human) modulation, secondary assay; HEK293-KCC2, thallium flux, FluoZin2 fluorescence; hits give high values; shares compounds with KCC2 mod; normalised thallium flux (F/F0 slope) at 10 µM; 15% of 3,700 active;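 active = thallium flux slope above the same plate's solvent-only control mean plus 3 SD; inconclusive = the two replicate wells disagree; inactive = no significant difference from solvent-only control wells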
KCC2 bumet counter = thallium flux persisting under bumetanide in KCC2 cells, counter-screen secondary assay; shares compounds with KCC2 mod; HEK293-KCC2 + bumetanide/ouabain, thallium flux FluoZin2; hits give high values; normalized thallium flux at 10 µM; 49% of 3,700 active;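 active = thallium entry rate above the same plate's blocked-transporter control wells by more than 3 SD; inconclusive = the two repeat wells disagree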;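 also: raw slope of fluorescence over initial fluorescence between 10 and 20 s after thallium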
KCC2 sec2 = KCC2 (human) modulation, second secondary assay. 23% of 3,700 active. shares compounds with KCC2 mod. normalized thallium flux at 10 µM. HEK293-KCC2, thallium flux FluoZin2 fluorescence; actives lie on both sides; F/F0 rise rate, 10–20 s post-thallium;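 active = thallium flux slope more than 3 SD above or below the plate's solvent-only control mean, mostly below; inconclusive = the two repeat wells disagreed; inactive = no significant shift from solvent-only controls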;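 also: raw slope with 0.1% DMSO as baseline and bumetanide as block control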
HEK293 Tl flux = parental HEK flux effect, counter-screen. shares compounds with KCC2 mod. HEK293 parental cells, thallium flux FluoZin2, ouabain; baseline-ratio fluorescence slope, 10–20 s after thallium. thallium flux rate (normalised fluorescence) at 10 µM. 46% of 3,700 active. AID 1716;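 active = thallium flux rate significantly above the same plate's solvent-only control wells, beyond their mean plus 3 SD; inconclusive = the two replicate wells gave conflicting results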
KCC2 retest ouab = confirmation of human KCC2 modulators with ouabain. AID 1717. 48% of 3,700 active. shares compounds with KCC2 mod. raw Tl+ flux slope (below DMSO = inhibition, above = activation) at 10 µM. HEK293-KCC2, thallium flux FluoZin2 fluorescence; bidirectional: low = inhibitor, high = activator;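 active = thallium flux slope beyond 3 SD from same-plate DMSO control mean in most replicates, usually higher, sometimes lower; inconclusive = repeat tests gave conflicting results; inactive = no significant difference from controls in most replicates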;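 also: slope of initial-normalized fluorescence between seconds 10 and 20 after thallium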
HEK counter2 = counter-screen for KCC2 modulators: effect in parental HEK293 cells. 33% of 3,700 active. thallium flux FluoZin-2 fluorescence slope. shares compounds with KCC2 mod. thallium flux slope at 10 µM. AID 1718;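 active = thallium flux slope above the same plate's solvent-control mean plus 3 SD in both duplicate wells; inconclusive = duplicate wells that disagreed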;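 also: run without ouabain in cells lacking the KCC2 cotransporter; slope of fluorescence scaled to its starting value between 10 and 20 s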
* marks the source's active call; other numbers are inactive results; i = inactive; ? = inconclusive; . = not tested or not shown. Sampled rows, rich in hits. Any-hit rate of the full collection: about 4.2%.

SMILES | Rad51 HR inh | KCC2 mod | SKKanGAS inh | WT yeast gro inh | Autophagy mod | Insulin prom up | KCC2 secondary | KCC2 bumet counter | KCC2 sec2 | HEK293 Tl flux | KCC2 retest ouab | HEK counter2
CC(C)c1ccc(OCC(=O)NNC(=O)c2cnccn2)cc1 | 13 | 5.7* | -4 | . | . | 0.04 | 0.0076 | 0.011* | 0.033 | 0.012* | 0.024* | 0.015*
Cc1ccc(Cl)cc1N1CCN(C(=O)Cc2csc(Nc3nc(=S)[nH]c4ccccc34)n2)CC1 | -74 | 19* | 10 | -8 | i | 0.03 | 0.013* | 0.053* | ? | 0.032* | 0.054* | 0.014*
Cc1ccc(CS(=O)Cc2ccc(C(=O)N3CCN(C4CCCCC4)CC3)o2)cc1 (centres undefined) | . | . | 1 | . | . | . | . | . | . | . | . | .
C/C(=N\NC(=O)c1cccnc1)c1cc2ccccc2o1 | -2 | 8.5* | -3 | 14 | i | 1.1 | 0.0077 | 0.027* | 0.032 | 0.012* | ? | ?
N#CC(C#N)=Cc1cccn1-c1ccc(S(N)(=O)=O)cc1 | . | 3 | 0 | 3 | i | 1 | . | . | . | . | . | .
O=C(c1ccc(Cl)cc1)N1N=CCC1(O)c1ccc(Cl)cc1 (centres undefined) | . | . | 7 | . | . | . | . | . | . | . | . | .
COc1ccc(S(=O)(=O)NNC(=O)Nc2ccc(F)cc2)cc1 | . | . | -2 | . | . | . | . | . | . | . | . | .
O=C(NC(=S)Nc1ccc2c(c1)OCO2)c1ccccc1 | 12 | . | 3 | 22 | i | -0.44 | . | . | . | . | . | .
Cc1ccccc1C(=O)NC(=S)Nc1ccccc1N1CCCC1 | 33 | 11* | 10 | 23 | i | -1.6 | 0.0068 | 0.025* | 0.031 | 0.026* | 0.03* | 0.015*
CCN(CC)C1CCCCC1NS(=O)(=O)c1ccc(Cl)cc1 (centres undefined) | -1 | 0.57 | -3 | 3 | . | -1.5 | . | . | . | . | . | .
O=S(=O)(c1ccc2ccccc2c1)n1cccn1 | . | . | -4 | . | . | . | . | . | . | . | . | .
Cc1ccc(NC(=O)Cc2nnc(SCC(=O)NC3CCCC3)n2C)cc1C | . | . | -4 | . | . | . | . | . | . | . | . | .
CC(=O)N1CCCC(C(=O)c2ccc(Oc3ccccc3)cc2)C1 (centres undefined) | -6 | 0.95 | -13 | 22 | i | . | . | . | . | . | . | .
CC(C)=C(NC(=O)c1ccccc1Br)C(=O)NCCc1nc2ccccc2[nH]1 | 9 | -0.39 | -4 | . | . | . | . | . | . | . | . | .
CCOP(=O)(c1ccccc1)c1nc(-c2ccc(F)cc2)oc1N1CCCCC1 (centres undefined) | -1 | -2.9* | -3 | 5 | i | 0.4 | 0.01 | 0.005 | 0.034 | ? | ? | 0.01
CCOC(=O)COc1cccc(C2NC(=O)c3ccccc3O2)c1 (centres undefined) | . | . | -3 | . | . | . | . | . | . | . | . | .
CC(=O)c1cccc(NC(=O)/C=C/c2ccc([N+](=O)[O-])s2)c1 | -8 | -0.44 | -6 | -11 | i | ? | . | . | . | . | . | .
CCCn1c(N2CCC(Cc3ccccc3)CC2)nc2c1c(=O)[nH]c(=O)n2C | -3 | . | 1 | 68* | i | -1.6 | 0.0057 | 0.004 | ? | ? | 0.016* | 0.01
COC(=O)CSc1nnc(SCc2ccccc2)s1 | 2 | . | -4 | 4 | i | -0.59 | 0.0058 | ? | 0.021* | 0.006* | 0.012* | 0.0087
CN(C)c1ccc(/C=N/NC(=O)c2ccccc2O)o1 | 23 | 5.1* | -1 | -7 | i | -0.85 | 0.01 | ? | 0.033 | 0.011* | 0.02 | 0.012
Cc1cc(C(=O)CSc2nc(N)cc(=O)[nH]2)c(C)n1CCc1ccc(F)cc1 | 9 | -4.2* | 8 | . | i | 0.19 | 0.0092 | 0.0051 | 0.033 | 0.0074 | 0.018 | 0.011
C/C(=N/NC(N)=S)c1ccc(Br)s1 | -12 | 19* | -6 | -3 | i | -0.39 | 0.011 | 0.032* | 0.031 | 0.014* | 0.027 | ?
Cc1cc(C(=O)NC(=S)Nc2ccccc2N2CCOCC2)ccc1[N+](=O)[O-] | -2 | 5.4* | 4 | 20 | i | -0.25 | 0.0091 | 0.01* | 0.03 | ? | ? | ?
O=C(NC(=S)NC1CCCC1)c1ccccc1 | . | . | -3 | . | . | . | . | . | . | . | . | .
Cc1cc(C)nc(NC(=O)/C=C/c2ccccc2Cl)n1 | 1 | . | -7 | -1 | i | 0.6 | . | . | . | . | . | .
SMILES | Rad51 HR inh | KCC2 mod | SKKanGAS inh | WT yeast gro inh | Autophagy mod | Insulin prom up | KCC2 secondary | KCC2 bumet counter | KCC2 sec2 | HEK293 Tl flux | KCC2 retest ouab | HEK counter2
Cc1ccc(-c2nnc(NCc3ccccc3)c3ccccc23)cc1 | -1 | -1.5 | 13 | -12 | i | 0.47 | . | . | . | . | . | .
COC(=O)c1sccc1NS(=O)(=O)c1ccc(OC)cc1 | 2 | . | 7 | 3 | i | -0.9 | 0.0073 | 0.013* | 0.035 | 0.012* | ? | 0.015*
O=C(CC1SC(=Nc2ccccc2)N(CCc2ccccn2)C1=O)Nc1ccc(F)cc1 (centres undefined) | -10 | 0.72 | 1 | 17 | i | -0.11 | . | . | . | . | . | .
CC1CCCCC12NC(=S)N(c1ccccc1)N2 (centres undefined) | 7 | 8.1* | -1 | . | . | -0.02 | ? | 0.022* | 0.034 | 0.016* | 0.027 | 0.012*
COC(=O)c1ccc(NC(=S)NC2CCc3ccccc32)cc1 (centres undefined) | -7 | 0.16 | 14 | 6 | i | 1.6 | . | . | . | . | . | .
O=C(NC(=S)Nc1ccc(CN2CCOCC2)cc1)c1ccco1 | 3 | 11* | 7 | . | . | 0.05 | ? | 0.034* | 0.034 | 0.013* | 0.039* | 0.012*
O=C(Cc1csc(Nc2nc(=S)[nH]c3ccccc23)n1)N1CCN(c2cccc(Cl)c2)CC1 | -18 | 25* | 17 | 10 | i | -0.37 | ? | 0.075* | 0.036 | 0.03* | 0.053* | 0.014*
Cn1nnc(NCc2cc(Br)ccc2OCc2ccccc2F)n1 | . | -4.1* | -4 | 10 | i | -0.39 | 0.0053 | 0.0031* | 0.024* | 0.006* | 0.013* | 0.0095
c1cc2c(cc1Oc1nc(N3CCOCC3)nc(N3CCOCC3)n1)OCO2 | 1 | 0.22 | -1 | -9 | i | 0.22 | . | . | . | . | . | .
COc1ccc(/C=C2/NC(=O)CNC2=O)cc1 | . | . | -3 | . | . | . | . | . | . | . | . | .
O=S(=O)(NCC(c1cccs1)N1CCc2ccccc2C1)c1ccccc1 (centres undefined) | . | . | 12 | . | . | . | . | . | . | . | . | .
COc1cccc(CN2CC(C(=O)NC3CCCCCC3)CCC2=O)c1 (centres undefined) | . | . | -2 | . | . | . | . | . | . | . | . | .
